Screens deposited in PubChem by several laboratories.
Sampled rows, rich in hits. Any-hit rate of the full collection: about 4.9%.
NPY1 pot ag – potentiators or agonists of human neuropeptide Y receptor Y1. P25929. actives 0.37% (n = 220,000). activation, % at 3.6 µM. NPY-Y1 expressing cells, potentiator/agonist activation; in the data active = activation above about 33%, passing the limit was not always enough;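 also: cells stimulated with NPY at EC10 then isoproterenol at EC100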
WT yeast gro inh – growth inhibition of WT yeast, mitochondrial fusion screen; mitochondrial fusion phenotypic screen, WT strain; inhibition, % at 10 µM; actives 2.1% (n = 190,000); AID 1362; in the data active = inhibition above about 58%; tested in S. cerevisiae
NPY Y2 blocker – blocks the human neuropeptide Y Y2 receptor. P49146. NPY-Y2 expressing cells, antagonist mode. inhibition, % at 2.7 µM. actives 0.99% (n = 140,000). AID 793; in the data active = inhibition above about 17%
Target sequence (P49146 whole entry, looked up): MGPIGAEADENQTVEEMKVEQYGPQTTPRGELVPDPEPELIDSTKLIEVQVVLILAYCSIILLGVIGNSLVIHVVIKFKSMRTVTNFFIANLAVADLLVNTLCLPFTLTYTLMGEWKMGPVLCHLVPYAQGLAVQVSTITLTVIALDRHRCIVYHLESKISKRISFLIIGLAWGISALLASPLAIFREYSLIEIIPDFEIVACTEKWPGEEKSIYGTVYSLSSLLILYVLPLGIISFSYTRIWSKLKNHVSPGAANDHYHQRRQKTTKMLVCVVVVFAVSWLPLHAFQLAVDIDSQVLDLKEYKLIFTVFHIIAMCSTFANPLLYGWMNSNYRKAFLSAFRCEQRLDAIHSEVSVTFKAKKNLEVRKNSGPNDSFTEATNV
NPY2 pot ag – potentiators or agonists of human neuropeptide Y receptor Y2; P49146; cells expressing NPY-Y2, potentiator/agonist read-out; activation, % at 3.6 µM; actives 0.45% (n = 220,000); AID 1359; in the data active = activation above about 27%;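 also: cells stimulated with NPY near EC25 plus isoproterenol at EC100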
RAM network inh – inhibitors of the yeast RAM network. S. cerevisiae dse1pr::URA3 reporter, 5-FOA growth OD615, 2 d; analog-sensitive cbk1-as2 kinase mutant strain. inhibition, % at 50 µM. actives 1.8% (n = 190,000). AID 868;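 active = inhibition above a set limit, 3 SD over mean compound inhibition, cut at about 8.4% in these data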;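 also: inhibition rescues growth on 5-FOA so higher OD means more RAM inhibition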
NPY Y1 blocker – NPY-Y1 (human) receptor antagonism; P25929; HEK293-CNG Y1 cells, membrane potential fluorescence; NPY at EC95, then isoproterenol; inhibition, % at 3.6 µM; actives 1% (n = 200,000); AID 1040;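 active = inhibition above the campaign mean inhibition of all tested compounds plus 3 SD, cut at about 20% in these data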
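Material: HEK293 cells co-expressing NPY Y1 receptor and cyclic-nucleotide gated channel. Timing: compound incubation 1 h at room temperature, readout 45 min post-stimulation. Signal: fluorescence, membrane potential probe.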
Hits are given with their value.

`O=C(CN1C(=O)/C(=C\C=C\c2ccccc2)SC1=S)Nc1ccc(F)cc1` gave NPY1 pot ag inactive, WT yeast gro inh inactive, NPY Y2 blocker inactive, NPY2 pot ag inactive, RAM network inh 9.7 and NPY Y1 blocker inactive.
CN(C(=O)c1ccc2c(=O)n3c(nc2c1)CCCCC3)c1ccccc1 was read as NPY1 pot ag inactive, WT yeast gro inh inactive, NPY Y2 blocker inactive, NPY2 pot ag inactive, RAM network inh inactive and NPY Y1 blocker inactive.
`CCCCNC(=S)N1CCN(C(c2ccccc2)c2ccccc2)CC1` gave NPY1 pot ag inactive, WT yeast gro inh 66, NPY2 pot ag inactive, RAM network inh inactive and NPY Y1 blocker inactive.
Screening N#Cc1ccc(/C=N/N=C(N)N)cc1 returned NPY1 pot ag inactive, WT yeast gro inh inactive, NPY Y2 blocker inactive, NPY2 pot ag inactive, RAM network inh inactive and NPY Y1 blocker inactive.
Nc1c(C(=O)NC2CCCC2)sc2nc(-c3cccs3)ccc12 was read as NPY1 pot ag inactive, WT yeast gro inh 62, NPY Y2 blocker inactive, NPY2 pot ag inactive, RAM network inh inactive and NPY Y1 blocker inactive.
`COc1ccc(C(C)=O)cc1COC(=O)c1cnc(Cl)c(Cl)c1` gave NPY1 pot ag inactive, WT yeast gro inh inactive, NPY2 pot ag inactive, RAM network inh 9.9 and NPY Y1 blocker inactive.
O=C(NCCc1nnc2ccc(NCc3ccc(Cl)cc3)nn12)c1ccccc1 was read as NPY1 pot ag inactive, WT yeast gro inh inactive, NPY2 pot ag inactive, RAM network inh 8.5 and NPY Y1 blocker inactive.
Screening Cn1cc(/C=C(\C#N)C(=O)Nc2ncc(Cc3cccc(Cl)c3)s2)c2ccccc21 returned NPY1 pot ag inactive, WT yeast gro inh inactive, NPY Y2 blocker inactive, NPY2 pot ag inactive, RAM network inh inactive and NPY Y1 blocker inactive.
Cc1ncsc1C(=O)N1N=C2/C(=C/c3ccccc3)CCCC2C1c1ccccc1 (configuration not stated) was read as NPY1 pot ag inactive, WT yeast gro inh 71, NPY Y2 blocker inactive, NPY2 pot ag inactive, RAM network inh inactive and NPY Y1 blocker inactive.
Screening CC(C)Oc1ccccc1OCCCOc1cccc2cccnc12 returned NPY1 pot ag inactive, WT yeast gro inh 81, NPY2 pot ag inactive, RAM network inh inactive and NPY Y1 blocker inactive.
Screening Cc1ccccc1Nc1nc(N)nc(CN2CCN(Cc3ccc4c(c3)OCO4)CC2)n1 returned NPY1 pot ag inactive, WT yeast gro inh inactive, NPY2 pot ag inactive, RAM network inh inactive and NPY Y1 blocker inactive.
Screening Cc1ccc(OCc2n[nH]c(=S)n2C2CCCCC2)cc1 returned NPY1 pot ag inactive, WT yeast gro inh 66, NPY Y2 blocker inactive, NPY2 pot ag inactive, RAM network inh inactive and NPY Y1 blocker inactive.
CCCN1C(=O)/C(=C\C=C2/C=CN(CC)c3ccccc32)SC1=S was read as NPY1 pot ag inactive, WT yeast gro inh 59, NPY Y2 blocker inactive, NPY2 pot ag inactive, RAM network inh inactive and NPY Y1 blocker inactive.
`Fc1cccc(Cc2noc(CN3CCSCC3)n2)c1` gave NPY1 pot ag inactive, WT yeast gro inh inactive, NPY2 pot ag inactive, RAM network inh inactive and NPY Y1 blocker inactive.
C=CCS(=O)(=O)c1cccc2cccnc12 was read as NPY1 pot ag inactive, WT yeast gro inh inactive, NPY2 pot ag inactive, RAM network inh inactive and NPY Y1 blocker inactive.
For Fc1ccc(Nc2nc(N/N=C/c3ccco3)nc(N3CCCCC3)n2)cc1 the results were NPY1 pot ag inactive, WT yeast gro inh 82, NPY2 pot ag inactive, RAM network inh inactive and NPY Y1 blocker inactive.
Screening Cc1cccc(NC(=O)C2C(c3ccccc3)C2(Cl)Cl)c1 (configuration not stated) returned NPY1 pot ag inactive, WT yeast gro inh 64, NPY2 pot ag inactive, RAM network inh inactive and NPY Y1 blocker inactive.
Screening Cc1ccc(-n2nnc3c(=O)n(Cc4ccccn4)cnc32)cc1C returned NPY1 pot ag inactive, WT yeast gro inh inactive, NPY2 pot ag inactive, RAM network inh inactive and NPY Y1 blocker inactive.
For CC(Sc1nc(-c2ccccc2)cs1)C(=O)Nc1ccc(Cl)cn1 (configuration not stated) the results were NPY1 pot ag inactive, WT yeast gro inh inactive, NPY Y2 blocker inactive, NPY2 pot ag inactive, RAM network inh 9.5 and NPY Y1 blocker inactive.
For C(=N\Nc1nc2ccccc2[nH]1)/c1ccccn1 the results were NPY1 pot ag inactive, WT yeast gro inh 67, NPY2 pot ag inactive, RAM network inh inactive and NPY Y1 blocker inactive.
`CCOC(=O)c1ccc(NC(=O)c2ccccc2[N+](=O)[O-])cc1` gave NPY1 pot ag inactive, WT yeast gro inh inactive, NPY Y2 blocker inactive, NPY2 pot ag inactive, RAM network inh inactive and NPY Y1 blocker inactive.
`CCOCCn1c(SCC)nc2c1c(=O)[nH]c(=O)n2C` gave NPY1 pot ag inactive, WT yeast gro inh inactive, NPY Y2 blocker inactive, NPY2 pot ag inactive, RAM network inh inactive and NPY Y1 blocker inactive.
Screening NC(=O)CSCc1ccc(Br)cc1 returned NPY1 pot ag inactive, WT yeast gro inh inactive, NPY Y2 blocker inactive, NPY2 pot ag inactive, RAM network inh inactive and NPY Y1 blocker inactive.
`CC1Cc2cc(/C=C3/SC(=S)NC3=O)ccc2O1` (configuration not stated) gave NPY1 pot ag inactive and NPY2 pot ag inactive.
`C(=N\Nc1nc(N2CCCCCC2)nc(N2CCCCCC2)n1)/c1ccccc1` gave NPY1 pot ag inactive, WT yeast gro inh 68, NPY2 pot ag inactive, RAM network inh inactive and NPY Y1 blocker inactive.
`CC(C)(C)SCCNS(=O)(=O)c1ccccc1` gave NPY1 pot ag inactive, WT yeast gro inh inactive, NPY Y2 blocker inactive, NPY2 pot ag inactive, RAM network inh inactive and NPY Y1 blocker inactive.
Cc1ccc2c(c1)sc1ncc(NC(=O)c3ccc(F)cc3)c(=O)n12 was read as NPY1 pot ag inactive, WT yeast gro inh inactive, NPY2 pot ag inactive, RAM network inh inactive and NPY Y1 blocker inactive.
`COc1cc(CC(=O)OCC(=O)Nc2ccc(Cl)c(S(=O)(=O)N(C)C)c2)cc(OC)c1OC` gave NPY1 pot ag inactive and NPY2 pot ag inactive.
CC1CCCCC1NC(=O)COC(=O)c1ccccc1NC(=O)c1ccco1 (configuration not stated) was read as NPY1 pot ag inactive, WT yeast gro inh inactive, NPY Y2 blocker 19, NPY2 pot ag inactive, RAM network inh inactive and NPY Y1 blocker 30.
`CCOc1ccc2nc(NCCCNS(=O)(=O)c3ccccc3)c(C#N)cc2c1` gave NPY1 pot ag inactive, WT yeast gro inh inactive, NPY Y2 blocker inactive, NPY2 pot ag inactive, RAM network inh 9.7 and NPY Y1 blocker inactive.
